# Measurements as given in publication PMC9075408 (Journal of the American Heart Association: Cardiovascular …, 2021).
# Experiments:
# [1] = Plasma and hippocampal levels of 1-DL-MTRP by HPLC-MS/MS in CA/CPR rats; assay type: in vivo; conditions: rat
# [2] = system: rats resuscitated from cardiac arrest; assay: CPR outcomes and survival in rat model of electrically induced CA/CPR; assay type: in vivo
# [3] = system: rats resuscitated from cardiac arrest; assay: Hemodynamics; assay type: in vivo, rat; conditions: mean±SD
# [4] = system: rats resuscitated from cardiac arrest; assay: Myocardial function by transthoracic echocardiography in CA/CPR rats; assay type: in vivo, rat
# Outline: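 Rats were pretreated by gavage with test compound (800 mg/kg per dose) or 1% carboxymethylcellulose 16 and 2 h before 8 min untreated CA and 8 min CPR. At 4 and 96 h post-ROSC, LV systolic function was assessed by transthoracic M-mode, 2D, pulsed, color and tissue Doppler echocardiography. Anaesthesia at 96 h was intraperitoneal thiopental 50 mg/kg, with 10 mg/kg recall doses if needed. Analysis used ordinary 2-way ANOVA with Sidak post hoc.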
# [5] = system: rats resuscitated from cardiac arrest; assay: Plasma high-sensitivity cardiac troponin T; assay type: in vivo, rat; conditions: median [quartile 1–quartile 3]
# Outline: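 Arterial blood was drawn from the femoral cannula into K3-EDTA tubes 15 min before CA and at 4 and 96 h post-ROSC. Rats had received gavage test compound (800 mg/kg per dose) or carboxymethylcellulose vehicle 16 and 2 h pre-CA, then 8 min CA and 8 min CPR. Plasma hs-cTnT was measured by electrochemiluminescence immunoassay and analysed by ordinary 2-way ANOVA with Sidak test.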
# [6] = system: rats resuscitated from cardiac arrest; assay: Neurological deficit score; assay type: in vivo, rat; conditions: 24, 48, 72, and 96 hours post-ROSC, all time points; score 0 (normal) to 500 (brain death)
# [7] = system: IL1β and Arg1 mRNA, brain cortex; assay: Inflammatory gene expression; assay type: in vivo, rat; conditions: brain cortex 96 hours post-ROSC; not statistically significant
# Outline: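 Male Sprague-Dawley ex-breeder rats underwent 8 min untreated CA and 8 min CPR after gavage with test compound (800 mg/kg per dose) or 1% carboxymethylcellulose vehicle 16 and 2 h before CA; naive rats served as controls. At 96 h post-ROSC, cortical RNA was analysed by SYBR Green real-time PCR with exon-spanning primers and Gapdh reference. Results were calculated by ΔΔCt as fold induction, mean±SD, n=4-6/group, Kruskal-Wallis/Dunn's.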
# [8] = system: kynurenine pathway (IDO, tryptophan→kynurenine step)
# [9] = system: kynurenine pathway (IDO, tryptophan→kynurenine step); conditions: 96 hours post-ROSC
# [10] = 2 oral doses of 800 mg/kg 16 and 2 hours before CA, 15 minutes pre-CA and 2 hours post-ROSC
# [11] = 2 oral doses of 800 mg/kg 16 and 2 hours before CA, 96 hours post-ROSC
smiles,measurement,setting,value
"Cn1cc(CC(N)C(=O)O)c2ccccc21 (racemic) [1‐DL‐MTRP, 1‐methyl‐DL‐tryptophan]","1-DL-MTRP plasma concentration, average",[1]; [10],34 µg/mL
same,"1-DL-MTRP plasma concentration, range",[1]; [10],20 to 40 µg/mL
same,"1-DL-MTRP hippocampal concentration, average",[1]; [11],11.4 µg/g
same,"1-DL-MTRP plasma concentration, average",[1]; [11],21 µg/mL
same,drug levels (plasma and brain) as molar concentrations,[1]; 96 hours post-ROSC,52 to 96 µM
same,"Resuscitation, no./total","[2]; 800 mg/kg by gavage 16 and 2 h before CA, 8 min CA, 8 min CPR",15/17
same,Time to ROSC,[2]; median [quartile 1–quartile 3],481 [370–482] s
same,"4-h survival, no./resuscitated","[2]; rat, in vivo",15/15
same,"96-h survival, no./resuscitated","[2]; rat, in vivo",10/15
same,Shocks to ROSC,"[2]; rat, in vivo",1 no.
same,animals that survived up to 96 hours after CA,[2]; vehicle 62%,66%
same,successfully resuscitated animals,[2]; vehicle 84%,88%
same,CPP,[3]; PR 10 min,57±21 mm Hg
same,DAP,[3]; PR 10 min,57±21 mm Hg
same,HR,[3]; PR 10 min,237±54 beats per min
same,MAP,[3]; PR 10 min,76±20 mm Hg
same,SAP,[3]; PR 10 min,103±17 mm Hg
same,CPP,[3]; PR 1 h,84±9 mm Hg
same,DAP,[3]; PR 1 h,84±9 mm Hg
same,HR,[3]; PR 1 h,335±12 beats per min
same,MAP,[3]; PR 1 h,96±9 mm Hg
same,SAP,[3]; PR 1 h,117±9 mm Hg
same,CPP,[3]; PR 2 h,81±12 mm Hg
same,DAP,[3]; PR 2 h,81±12 mm Hg
same,HR,[3]; PR 2 h,360±20 beats per min
same,MAP,[3]; PR 2 h,96±13 mm Hg
same,SAP,[3]; PR 2 h,118±12 mm Hg
same,CPP,[3]; PR 3 h,75±15 mm Hg
same,DAP,[3]; PR 3 h,74±15 mm Hg
same,HR,[3]; PR 3 h,358±23 beats per min
same,MAP,[3]; PR 3 h,89±16 mm Hg
same,SAP,[3]; PR 3 h,111±18 mm Hg
same,CPP,[3]; PR 4 h,73±20 mm Hg
same,DAP,[3]; PR 4 h,78±15 mm Hg
same,HR,[3]; PR 4 h,351±51 beats per min
same,MAP,[3]; PR 4 h,94±17 mm Hg
same,SAP,[3]; PR 4 h,115±17 mm Hg
same,CPP,[3]; Pre-CA,109±13 mm Hg
same,DAP,[3]; Pre-CA,114±12 mm Hg
same,HR,[3]; Pre-CA,375±34 beats per min
same,MAP,[3]; Pre-CA,127±13 mm Hg
same,SAP,[3]; Pre-CA,151±13 mm Hg
same,LVEF,[4]; PR 4 h,36.8±3.2%
same,LVEF,[4]; PR 96 h,75.3±3.2%
same,hs-cTnT,[5]; PR 4 h,4965 [2978–5242] pg/mL
same,hs-cTnT,[5]; PR 96 h,64 [36–278] pg/mL
same,hs-cTnT,[5]; Pre-CA,98 [66–111] pg/mL
same,NDS values vs vehicle-treated rats,[6],lower
same,Arg1 gene expression,[7],tendency towards an increase
same,CA-induced IL1β upregulation (mRNA),[7],slightly reduced
same,"plasma kynurenine levels, % lower than in vehicle-treated rats","[8]; 15 minutes pre-CA, P=0.0243",24%
same,plasma kynurenine levels following CA vs vehicle-treated rats,"[8]; PR 2 hours and PR 96 hours, same time points",markedly lower than in vehicle‐treated rats
same,hippocampal kynurenine levels vs vehicle-treated rats,"[9]; P=0.0409, comparable to naive rats",significantly lower than in vehicle‐treated rats
same,hippocampal 5-HT concentrations,[9]; vs naive rats,superimposable to those measured in naive rats
